{
  "source": "ChEMBL document CHEMBL5034051",
  "about": "“Proteome-wide Identification of Off-Targets of a Potent EGFRL858R/T790M Mutant Inhibitor” (ACS Med Chem Lett, 2022)",
  "key": {"NCI-H1975 [1]": {"system": "NCI-H1975", "assay": "Antiproliferative activity against NT5DC1 knockdown human NCI-H1975 cells assessed as reduction in cell viability incubated for 48 hrs by CCK8 assay", "type": "functional, cell-based", "outline": "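NT5DC1 was knocked down in H1975 cells with siRNA, with scrambled siRNA as the negative control. Knockdown was checked by Western blot. Cells with or without knockdown were exposed to a range of compound concentrations, and viability was read out against DMSO-treated controls.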"}, "[2]": {"biological_target": "Epidermal growth factor receptor (Homo sapiens, UniProt P00533, T790M)", "sequence (P00533 25-1210 T790M limits assumed)": "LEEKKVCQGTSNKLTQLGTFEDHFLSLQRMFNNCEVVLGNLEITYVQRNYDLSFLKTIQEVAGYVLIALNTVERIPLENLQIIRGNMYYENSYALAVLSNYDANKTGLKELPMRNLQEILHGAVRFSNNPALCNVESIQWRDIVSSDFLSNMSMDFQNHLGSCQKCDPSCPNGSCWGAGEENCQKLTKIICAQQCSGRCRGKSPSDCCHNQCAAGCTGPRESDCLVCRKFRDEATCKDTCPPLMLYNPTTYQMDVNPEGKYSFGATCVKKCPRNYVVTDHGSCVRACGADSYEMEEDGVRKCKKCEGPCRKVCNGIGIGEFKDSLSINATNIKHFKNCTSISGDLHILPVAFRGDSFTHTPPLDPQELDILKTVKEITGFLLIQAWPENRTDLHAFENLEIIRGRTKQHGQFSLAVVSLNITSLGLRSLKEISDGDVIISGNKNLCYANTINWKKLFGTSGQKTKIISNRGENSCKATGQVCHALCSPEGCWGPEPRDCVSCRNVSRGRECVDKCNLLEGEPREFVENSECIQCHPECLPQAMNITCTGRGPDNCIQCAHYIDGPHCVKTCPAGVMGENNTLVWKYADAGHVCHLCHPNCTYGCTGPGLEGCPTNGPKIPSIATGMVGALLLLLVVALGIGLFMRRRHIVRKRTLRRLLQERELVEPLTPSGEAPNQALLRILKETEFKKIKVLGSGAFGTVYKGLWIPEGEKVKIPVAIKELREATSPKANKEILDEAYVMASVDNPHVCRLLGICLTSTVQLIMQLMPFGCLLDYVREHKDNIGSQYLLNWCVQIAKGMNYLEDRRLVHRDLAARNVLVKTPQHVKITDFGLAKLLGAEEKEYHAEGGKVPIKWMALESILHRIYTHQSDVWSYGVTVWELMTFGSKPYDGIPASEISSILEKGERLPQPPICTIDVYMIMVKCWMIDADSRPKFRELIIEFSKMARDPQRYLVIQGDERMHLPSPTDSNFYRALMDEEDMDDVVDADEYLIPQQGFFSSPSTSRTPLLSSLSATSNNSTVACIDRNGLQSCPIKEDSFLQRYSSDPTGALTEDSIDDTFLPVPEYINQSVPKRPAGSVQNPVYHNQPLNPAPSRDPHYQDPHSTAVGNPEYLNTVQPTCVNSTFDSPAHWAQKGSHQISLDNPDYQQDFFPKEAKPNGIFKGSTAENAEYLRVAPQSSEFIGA", "assay": "Inhibition of EGFR T790M mutant (unknown origin) using Poly (Glu, Tyr)4:1 as substrate by spectrophotometry"}, "[3]": {"biological_target": "T1, 5'-nucleotidase domain-containing protein 1 (Homo sapiens) (UniProt Q5TFE4)", "T1 sequence (whole entry)": "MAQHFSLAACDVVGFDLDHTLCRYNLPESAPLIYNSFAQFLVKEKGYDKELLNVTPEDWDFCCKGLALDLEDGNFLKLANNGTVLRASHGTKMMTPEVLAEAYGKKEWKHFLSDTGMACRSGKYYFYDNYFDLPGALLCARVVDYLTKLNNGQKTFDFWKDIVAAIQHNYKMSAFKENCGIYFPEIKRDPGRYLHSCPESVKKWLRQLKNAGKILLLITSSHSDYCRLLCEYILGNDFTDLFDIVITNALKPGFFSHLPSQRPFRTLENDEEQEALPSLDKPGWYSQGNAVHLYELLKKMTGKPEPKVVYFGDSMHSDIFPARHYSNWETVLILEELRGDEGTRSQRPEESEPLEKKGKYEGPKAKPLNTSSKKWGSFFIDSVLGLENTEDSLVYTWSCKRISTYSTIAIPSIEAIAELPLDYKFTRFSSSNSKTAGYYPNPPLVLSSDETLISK", "assay": "Thermal stabilization of NT5DC1 in human NCI-H1975 cells assessed as positive shift in melting temperature by CETSA", "type": "cell-based", "outline": "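Binding was tested by cellular thermal shift assay in H1975 cells exposed to the compounds. NT5DC1 stabilization was read as a shift in melting temperature.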"}, "NCI-H1975 [4]": {"system": "NCI-H1975", "assay": "Antiproliferative activity against human NCI-H1975 cells harboring EGFR T790M mutant assessed as reduction in cell viability measured after 72 hrs by CCK8 assay", "type": "functional, cell-based", "details": "NCI-H1975, 72 h", "outline": "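H1975 NSCLC cells, which carry EGFR T790M, were used in a cell-based CCK8 antiproliferation assay. IC50 values were reported.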"}, "NCI-H1975 [5]": {"system": "NCI-H1975", "assay": "Binding affinity to RPS19 in human NCI-H1975 cells at 5 uM by pull down/LC-MS/MS analysis", "type": "cell-based", "outline": "(§1)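 Live H1975 cells were incubated for 1 h with the 5 μM alkyne probe, with or without 5× parent inhibitor as competitor. Cells were lysed and clicked by CuAAC to a biotin-TAMRA-azide tag. Proteins were enriched on streptavidin beads, checked by in-gel fluorescence, trypsin-digested and run on LC-MS/MS with label-free quantification. Hits were kept if log2 enrichment (probe/DMSO) was >3, −log10 p was >2 and probe LFQ intensity was >1 × 10^7.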"}, "[6]": {"biological_target": "T1, 5'-nucleotidase domain-containing protein 1 (Homo sapiens)", "assay": "Binding affinity to NT5DC1 in human MV4-11 cells at 1 uM by Western blot analysis", "type": "cell-based", "outline": "(§2)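 Live cancer cells were labelled in situ with the 1 μM alkyne probe, clicked to TAMRA-azide and resolved by SDS-PAGE with fluorescence scanning. NT5DC1 expression in each line was measured separately by Western blot.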"}, "[7]": {"biological_target": "Epidermal growth factor receptor (Homo sapiens) (UniProt P00533)", "sequence (P00533 whole entry)": "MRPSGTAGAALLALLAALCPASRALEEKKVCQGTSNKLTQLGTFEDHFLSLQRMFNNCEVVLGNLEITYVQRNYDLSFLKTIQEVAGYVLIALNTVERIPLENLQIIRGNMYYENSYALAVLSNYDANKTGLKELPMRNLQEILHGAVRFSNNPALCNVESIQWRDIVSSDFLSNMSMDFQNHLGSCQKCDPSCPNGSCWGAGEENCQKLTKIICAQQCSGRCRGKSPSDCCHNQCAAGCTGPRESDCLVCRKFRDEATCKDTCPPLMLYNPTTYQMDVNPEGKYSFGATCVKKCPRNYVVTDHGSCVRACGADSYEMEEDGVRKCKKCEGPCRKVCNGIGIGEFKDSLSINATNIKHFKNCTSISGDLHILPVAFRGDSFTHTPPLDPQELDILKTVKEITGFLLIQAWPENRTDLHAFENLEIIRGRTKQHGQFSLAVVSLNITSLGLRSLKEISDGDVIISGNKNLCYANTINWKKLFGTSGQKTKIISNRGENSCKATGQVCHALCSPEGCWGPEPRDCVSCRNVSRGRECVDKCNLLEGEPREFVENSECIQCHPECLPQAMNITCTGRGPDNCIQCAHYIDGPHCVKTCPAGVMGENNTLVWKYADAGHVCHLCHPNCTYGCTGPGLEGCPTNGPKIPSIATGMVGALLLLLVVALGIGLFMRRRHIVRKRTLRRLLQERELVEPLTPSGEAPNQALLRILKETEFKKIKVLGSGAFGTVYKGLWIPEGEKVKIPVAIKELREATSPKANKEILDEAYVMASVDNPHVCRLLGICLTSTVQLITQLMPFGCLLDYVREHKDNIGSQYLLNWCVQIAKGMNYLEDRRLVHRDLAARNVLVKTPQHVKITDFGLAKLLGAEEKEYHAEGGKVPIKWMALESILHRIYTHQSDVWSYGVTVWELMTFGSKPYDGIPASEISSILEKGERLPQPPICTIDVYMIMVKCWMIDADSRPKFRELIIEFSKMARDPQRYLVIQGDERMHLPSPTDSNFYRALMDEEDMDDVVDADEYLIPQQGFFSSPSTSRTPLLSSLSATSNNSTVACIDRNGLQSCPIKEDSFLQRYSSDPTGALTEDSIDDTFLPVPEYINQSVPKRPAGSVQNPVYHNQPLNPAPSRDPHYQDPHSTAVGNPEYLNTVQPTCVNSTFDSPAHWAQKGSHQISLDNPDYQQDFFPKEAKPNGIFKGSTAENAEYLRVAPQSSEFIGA", "assay": "Binding affinity to EGFR in human NCI-H1975 cells at 5 uM by pull down/LC-MS/MS analysis", "type": "cell-based", "outline": "as §1"}, "[8]": {"biological_target": "Trifunctional enzyme subunit alpha, mitochondrial (Homo sapiens) (UniProt P40939)", "sequence (P40939 whole entry)": "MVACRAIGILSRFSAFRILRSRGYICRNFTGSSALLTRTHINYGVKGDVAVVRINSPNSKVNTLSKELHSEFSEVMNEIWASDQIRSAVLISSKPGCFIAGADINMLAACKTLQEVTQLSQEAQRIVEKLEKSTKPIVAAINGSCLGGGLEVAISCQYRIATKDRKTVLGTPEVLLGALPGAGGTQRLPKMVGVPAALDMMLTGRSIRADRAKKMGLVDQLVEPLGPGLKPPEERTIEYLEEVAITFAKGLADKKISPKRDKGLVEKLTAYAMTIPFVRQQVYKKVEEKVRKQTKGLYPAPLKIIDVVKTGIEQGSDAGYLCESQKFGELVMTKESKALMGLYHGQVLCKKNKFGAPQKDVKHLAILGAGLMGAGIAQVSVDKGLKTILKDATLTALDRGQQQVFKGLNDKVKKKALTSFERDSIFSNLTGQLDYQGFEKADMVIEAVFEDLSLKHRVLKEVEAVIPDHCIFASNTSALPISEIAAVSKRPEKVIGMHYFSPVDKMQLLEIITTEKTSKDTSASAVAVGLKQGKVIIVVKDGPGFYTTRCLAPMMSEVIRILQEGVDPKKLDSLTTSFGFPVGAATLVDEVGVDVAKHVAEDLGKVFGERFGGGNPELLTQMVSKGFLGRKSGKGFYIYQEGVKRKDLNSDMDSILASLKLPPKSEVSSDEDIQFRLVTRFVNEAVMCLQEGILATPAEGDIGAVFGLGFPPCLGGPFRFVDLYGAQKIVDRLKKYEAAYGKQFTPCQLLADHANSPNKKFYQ", "assay": "Binding affinity to HADHA in human NCI-H1975 cells at 5 uM by pull down/LC-MS/MS analysis", "type": "cell-based", "outline": "as §1"}, "[9]": {"biological_target": "T1, 5'-nucleotidase domain-containing protein 1 (Homo sapiens)", "assay": "Binding affinity to NT5DC1 in human MDA-MB-453 cells at 1 uM by Western blot analysis"}, "[10]": {"biological_target": "DNA replication licensing factor MCM2 (Homo sapiens) (UniProt P49736)", "sequence (P49736 whole entry)": "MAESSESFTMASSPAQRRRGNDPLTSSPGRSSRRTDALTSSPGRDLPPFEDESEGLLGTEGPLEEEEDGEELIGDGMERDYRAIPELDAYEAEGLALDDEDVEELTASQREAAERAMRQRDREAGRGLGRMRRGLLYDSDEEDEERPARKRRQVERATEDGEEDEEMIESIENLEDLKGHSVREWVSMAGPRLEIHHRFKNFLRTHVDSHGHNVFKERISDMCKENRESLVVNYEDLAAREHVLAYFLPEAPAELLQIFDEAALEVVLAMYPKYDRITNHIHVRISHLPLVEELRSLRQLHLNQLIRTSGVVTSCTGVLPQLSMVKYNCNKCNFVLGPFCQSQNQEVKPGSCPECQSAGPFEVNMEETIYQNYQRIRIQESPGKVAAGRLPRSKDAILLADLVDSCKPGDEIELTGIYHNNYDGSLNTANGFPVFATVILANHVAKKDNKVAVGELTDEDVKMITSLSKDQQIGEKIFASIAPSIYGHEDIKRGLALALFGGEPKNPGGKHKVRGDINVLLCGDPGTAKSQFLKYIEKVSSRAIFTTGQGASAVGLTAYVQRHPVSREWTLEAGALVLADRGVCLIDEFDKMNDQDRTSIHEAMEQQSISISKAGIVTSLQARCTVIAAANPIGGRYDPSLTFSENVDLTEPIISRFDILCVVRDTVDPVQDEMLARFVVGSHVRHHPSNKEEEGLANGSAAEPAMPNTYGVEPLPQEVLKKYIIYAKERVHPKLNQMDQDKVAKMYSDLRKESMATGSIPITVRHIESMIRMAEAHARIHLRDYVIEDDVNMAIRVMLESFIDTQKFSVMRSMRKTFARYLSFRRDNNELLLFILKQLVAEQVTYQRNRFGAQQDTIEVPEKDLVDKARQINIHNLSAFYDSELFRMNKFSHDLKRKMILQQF", "assay": "Binding affinity to MCM2 in human NCI-H1975 cells at 5 uM by pull down/LC-MS/MS analysis", "type": "cell-based", "outline": "as §1"}, "[11]": {"biological_target": "T1, 5'-nucleotidase domain-containing protein 1 (Homo sapiens)", "assay": "Binding affinity to NT5DC1 in human MCF7 cells at 1 uM by Western blot analysis", "type": "cell-based", "outline": "as §2"}, "[12]": {"biological_target": "Mitochondrial antiviral-signaling protein (Homo sapiens) (UniProt Q7Z434)", "sequence (Q7Z434 whole entry)": "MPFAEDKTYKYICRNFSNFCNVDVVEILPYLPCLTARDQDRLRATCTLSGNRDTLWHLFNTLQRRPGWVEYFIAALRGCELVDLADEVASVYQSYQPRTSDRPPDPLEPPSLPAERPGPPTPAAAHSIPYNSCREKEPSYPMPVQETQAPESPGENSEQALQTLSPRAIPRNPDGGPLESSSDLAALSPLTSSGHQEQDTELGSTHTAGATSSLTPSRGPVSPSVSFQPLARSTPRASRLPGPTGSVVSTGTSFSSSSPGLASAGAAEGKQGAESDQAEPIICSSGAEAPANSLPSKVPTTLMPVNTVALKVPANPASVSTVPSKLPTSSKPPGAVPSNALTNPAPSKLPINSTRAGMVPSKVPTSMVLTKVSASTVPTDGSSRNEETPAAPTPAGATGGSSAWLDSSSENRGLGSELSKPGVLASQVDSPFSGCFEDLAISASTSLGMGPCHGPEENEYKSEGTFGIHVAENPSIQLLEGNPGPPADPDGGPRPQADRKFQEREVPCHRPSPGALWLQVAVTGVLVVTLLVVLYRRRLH", "assay": "Binding affinity to MAVS in human NCI-H1975 cells at 5 uM by pull down/LC-MS/MS analysis", "type": "cell-based", "outline": "as §1"}, "[13]": {"biological_target": "T1, 5'-nucleotidase domain-containing protein 1 (Homo sapiens)", "assay": "Binding affinity to NT5DC1 in human Huh-7 cells at 1 uM by Western blot analysis", "type": "cell-based", "outline": "as §2"}, "[14]": {"biological_target": "T1, 5'-nucleotidase domain-containing protein 1 (Homo sapiens)", "assay": "Binding affinity to NT5DC1 in human NCI-H1299 cells at 1 uM by Western blot analysis", "type": "cell-based", "outline": "as §2"}, "[15]": {"biological_target": "T1, 5'-nucleotidase domain-containing protein 1 (Homo sapiens)", "assay": "Binding affinity to NT5DC1 in human HeLa cells at 1 uM by Western blot analysis", "type": "cell-based", "outline": "as §2"}, "[16]": {"biological_target": "Epidermal growth factor receptor (Homo sapiens) (UniProt P00533)", "assay": "Inhibition of EGFR in human NCI-H1975 cells by pull down/Western blot analysis", "type": "cell-based", "outline": "(§3)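 H1975 cells were treated with the probe, and the lysate was clicked to a biotin tag and enriched on streptavidin beads. The pulled-down proteins were then detected by Western blot with antibodies to EGFR and NT5DC1.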"}, "NCI-H1975 [17]": {"system": "NCI-H1975", "assay": "Binding affinity to MAP4 in human NCI-H1975 cells at 5 uM by pull down/LC-MS/MS analysis", "type": "cell-based", "outline": "as §1"}, "[18]": {"assay": "Drug uptake in cytosol of human NCI-H1975 cells assessed as fluorescence signal at 5 uM incubated for 1 hrs by fluorescence microscopy", "type": "ADME, subcellular", "outline": "(§4)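 Live H1975 cells were incubated for 1 h with the 5 μM alkyne probe, with or without parent inhibitor, against DMSO controls. Cells were then fixed, permeabilized, clicked with TAMRA-azide and imaged by fluorescence microscopy, with excitation at 550 nm for the probe channel.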"}, "[19]": {"biological_target": "T1, 5'-nucleotidase domain-containing protein 1 (Homo sapiens)", "assay": "Binding affinity to NT5DC1 in human NCI-H1975 cells at 5 uM by pull down/LC-MS/MS analysis", "type": "cell-based", "outline": "as §1"}, "[20]": {"biological_target": "T1, 5'-nucleotidase domain-containing protein 1 (Homo sapiens)", "assay": "Inhibition of NT5DC1 in human NCI-H1975 cells by pull down/Western blot analysis", "type": "cell-based", "outline": "as §3"}, "[21]": {"assay": "Drug uptake in nucleus of human NCI-H1975 cells assessed as fluorescence signal at 5 uM incubated for 1 hrs by fluorescence microscopy", "type": "ADME, cell-based", "details": "nci-h1975, 1 h", "outline": "as §4"}},
  "note": "The source made the active and inactive calls. The rule behind the calls is not given here.",
  "data": [
    {"compound": "C=CC(=O)Nc1cccc(-n2c(=O)cc(C)c3cnc(Nc4ccc(N5CCN(C)CC5)cc4OC)nc32)c1", "values": [
      {"measurement": "Activity", "setting": "NCI-H1975 [1]", "result": "Active"},
      {"measurement": "IC50", "setting": "[2]", "result": 5.27, "unit": "nM"},
      {"measurement": "Activity", "setting": "[3]", "result": "Active"},
      {"measurement": "IC50", "setting": "NCI-H1975 [4]", "result": 130, "unit": "nM"}
    ]},
    {"compound": "C=CC(=O)Nc1cc(Nc2nccc(-c3cn(C)c4ccccc34)n2)c(OC)cc1N(C)CCN(C)C", "note": "[OSIMERTINIB]", "values": [
      {"measurement": "IC50", "setting": "NCI-H1975 [4]", "result": "[…]"}
    ]},
    {"compound": "C#CCN1CCN(c2ccc(Nc3ncc4c(C)cc(=O)n(-c5cccc(NC(=O)C=C)c5)c4n3)c(OC)c2)CC1", "values": [
      {"measurement": "Activity", "setting": "NCI-H1975 [1]", "result": "Active"},
      {"measurement": "Activity", "setting": "NCI-H1975 [5]", "result": "Active"},
      {"measurement": "IC50", "setting": "[2]", "result": 8.04, "unit": "nM"},
      {"measurement": "Activity", "setting": "[6]", "result": "Active"},
      {"measurement": "Activity", "setting": "[7]", "result": "Active"},
      {"measurement": "Activity", "setting": "[8]", "result": "Active"},
      {"measurement": "Activity", "setting": "[9]", "result": "Active"},
      {"measurement": "Activity", "setting": "[10]", "result": "Active"},
      {"measurement": "Activity", "setting": "[11]", "result": "Active"},
      {"measurement": "Activity", "setting": "[3]", "result": "Active"},
      {"measurement": "Activity", "setting": "[12]", "result": "Active"},
      {"measurement": "Activity", "setting": "[13]", "result": "Active"},
      {"measurement": "Activity", "setting": "[14]", "result": "Active"},
      {"measurement": "Activity", "setting": "[15]", "result": "Active"},
      {"measurement": "IC50", "setting": "NCI-H1975 [4]", "result": 820, "unit": "nM"},
      {"measurement": "inhibition", "setting": "[16]", "result": "Active"},
      {"measurement": "Activity", "setting": "NCI-H1975 [17]", "result": "Active"},
      {"measurement": "Drug uptake", "setting": "[18]", "result": "Active"},
      {"measurement": "Activity", "setting": "[19]", "result": "Active"},
      {"measurement": "inhibition", "setting": "[20]", "result": "Active"},
      {"measurement": "Drug uptake", "setting": "[21]", "result": "Not Active"}
    ]},
    {"compound": "CN(C)C/C=C/C(=O)Nc1cc2c(Nc3ccc(F)c(Cl)c3)ncnc2cc1O[C@H]1CCOC1", "note": "[AFATINIB]", "values": [
      {"measurement": "IC50", "setting": "NCI-H1975 [4]", "result": 370, "unit": "nM"}
    ]}
  ]
}
